Activity calls are given as the source filed them. The calls are words filed in the database; no cut-off is given here.
Legend:
NB-4 = assay: Cytotoxicity against human NB4 cells after 72 hrs by trypan blue exclusion assay; assay type: functional, cell-based; details: NB-4, 72 h
Outline: (§1)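 Cells were exposed for 72 h to the test agent at increasing concentrations from 10 nM to 20 μM, at 37 °C in humidified 5% CO2. Cells were scraped and resuspended in 0.25% w/v trypan blue in PBS, and dead cells were counted under a light microscope in a Malassez chamber. IC50 is the concentration giving 50% cytotoxicity. Values are mean ± SE of three independent experiments, each run in duplicate.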

MCF7 [1] = assay: Cell cycle arrest in human MCF7 cells assessed as accumulation at G1 phase at 1 uM after 48 hrs by FACS analysis; assay type: functional
Outline: (§2)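 Cells plated at 250 000 per 100 mm plate and exposed to solvent vehicle or compound for 48 h. Trypsinized cells fixed in 70% ethanol, treated with 100 μg/mL RNase A for 30 min at 37 °C, then stained with 50 μg/mL propidium iodide in 0.25% Tween-20 for 30 min at 37 °C in the dark. DNA content of 1 × 10⁶ cells read by flow cytometry, giving sub-G1, G0/G1, S and G2/M fractions.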

SK-MEL-28 [2] = assay: Cytotoxicity against human SK-MEL-28 cells after 72 hrs by trypan blue exclusion assay; assay type: functional, cell-based; details: SK-MEL-28, 72 h; outline: as §1
[3] = Cytotoxicity against mouse TSA cells after 72 hrs by trypan blue exclusion assay; assay type: functional, cell-based; details: TS/A; outline: as §1
P19 [4] = assay: Cytotoxicity against mouse P19 cells after 72 hrs by trypan blue exclusion assay; assay type: functional, cell-based; details: P19, 72 h; outline: as §1
P19 [5] = assay: Induction of dendrite outgrowth in IL-4/GMCSF-stimulated mouse P19 cells assessed as dendrite length after 48 hrs by light microscopy; assay type: functional
MCF7 [6] = assay: Cell cycle arrest in human MCF7 cells assessed as accumulation at pre-G1 phase at 1 uM after 48 hrs by FACS analysis; assay type: functional; outline: as §2
SK-MEL-28 [7] = assay: Cell cycle arrest in human SK-MEL-28 cells assessed as accumulation at G1 phase at 1 uM after 48 hrs by FACS analysis; assay type: functional; outline: as §2
SK-MEL-28 [8] = assay: Effect on human SK-MEL-28 cell morphology assessed as change from fibroblastic to melanocytic morphology at 1 uM after 48 hrs by light microscopy
[9] = Cytotoxicity against human U87 cells after 72 hrs by trypan blue exclusion assay; assay type: functional, cell-based, U-87MG ATCC; details: U-87 MG; outline: as §1
P19 [10] = assay: Cytotoxicity against mouse P19 cells assessed as modification of cell morphology; assay type: functional
SK-MEL-28 [11] = assay: Effect on human SK-MEL-28 cell morphology assessed as appearance of type 4 melanosomes at 1 uM after 48 hrs by transmission electron microscopy
SW-620 = assay: Cytotoxicity against human SW620 cells after 72 hrs by trypan blue exclusion assay; assay type: functional, cell-based; details: SW-620, 72 h; outline: as §1
MCF7 [12] = assay: Induction of human MCF7 cell differentiation assessed as milk fat accumulation in intracytoplasmic vesicle at 1 uM after 48 hrs by Bligh and Dyer method; assay type: functional, cell-based
Outline: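 MCF-7 cells (5 million) exposed to vehicle or compound for 48 h, washed three times in PBS. Lipids extracted by the Bligh and Dyer method and triglycerides quantified.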

SH-SY5Y = assay: Cytotoxicity against human SH-SY5Y cells after 72 hrs by trypan blue exclusion assay; assay type: functional, cell-based; outline: as §1
U-937 [13] = assay: Cytotoxicity against human U937 cells after 3 days by trypan blue exclusion assay; assay type: functional, cell-based; details: Homo sapiens, U-937, 72 h; read-out: IC50
Outline: (§3)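 U937 and P19 cells treated with compound. Cell death scored by trypan blue exclusion, with cells scraped, suspended in 0.25% w/v trypan blue in PBS and counted in a Malassez cell. IC50 is the concentration giving 50% cytotoxicity.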

SK-MEL-28 [14] = assay: Induction of melanogenesis in human SK-MEL-28 cells assessed as cellular melanin content at 1 uM after 48 hrs by spectrophotometry
MCF7 [15] = assay: Cell cycle arrest in human MCF7 cells assessed as accumulation at G2/M phase at 1 uM after 48 hrs by FACS analysis; assay type: functional; outline: as §2
SK-N-SH = assay: Cytotoxicity against human SK-N-SH cells after 72 hrs by trypan blue exclusion assay; assay type: functional, cell-based; outline: as §1
SK-MEL-28 [16] = assay: Induction of melanogenesis in human SK-MEL-28 cells assessed as cellular melanin content at 1 uM after 48 hrs by fluorimetry; assay type: functional, cell-based; details: in the assay text read “by spectrophotometry” for “by fluorimetry”
Outline: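 SK-Mel-28 cells exposed to compound, washed in PBS and pelleted. Pellets of 2 × 10⁶ cells dissolved in 1 M NaOH for 1 h at 80 °C. Melanin read spectrophotometrically at 405 nm.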

MCF7 [17] = assay: Induction of human MCF7 cell differentiation assessed as stimulation of milk fat globulin expression at 1 uM after 48 hrs by immunocytochemistry; assay type: functional, cell-based
P19 [18] = assay: Induction of dendrite out growth in IL-4/GMCSF-stimulated mouse P19 cells assessed as dendrite length at 100 nM after 48 hrs by light microscopy; assay type: functional
MCF7 [19] = assay: Cytotoxicity against human MCF7 cells after 72 hrs by trypan blue exclusion assay; assay type: functional, cell-based; details: MCF7, 72 h; outline: as §1
B16-F10 = assay: Cytotoxicity against mouse B16F10 cells after 72 hrs by trypan blue exclusion assay; assay type: functional, cell-based; details: B16-F10, 72 h; outline: as §1
SK-MEL-28 [20] = assay: Cell cycle arrest in human SK-MEL-28 cells assessed as accumulation at pre-G1 phase at 1 uM after 48 hrs by FACS analysis; assay type: functional; outline: as §2
MCF7 [21] = assay: Cell cycle arrest in human MCF7 cells assessed as accumulation at S phase at 1 uM after 48 hrs by FACS analysis; assay type: functional; outline: as §2
A549 = assay: Cytotoxicity against human A549 cells after 72 hrs by trypan blue exclusion assay; assay type: functional, cell-based; details: A549, 72 h; outline: as §1
SK-MEL-28 [22] = assay: Cell cycle arrest in human SK-MEL-28 cells assessed as accumulation at G2/M phase at 1 uM after 48 hrs by FACS analysis; assay type: functional; details: in the assay text read “G0/G1 phase” for “G2/M phase”; outline: as §2
[23] = Cytotoxicity against mouse Neuro2a cells after 72 hrs by trypan blue exclusion assay; assay type: functional, cell-based; details: N2a; outline: as §1
HCT-8 = assay: Cytotoxicity against human HCT8 cells after 72 hrs by trypan blue exclusion assay; assay type: functional, cell-based; details: HCT-8, 72 h; outline: as §1
U-937 [24] = assay: Cytotoxicity against human U937 cells after 72 hrs by trypan blue exclusion assay; assay type: functional, cell-based; details: U-937, 72 h; outline: as §1
U-937 [25] = assay: Induction of dendrite out growth in IL-4/GMCSF-stimulated human U937 cells assessed as dendrite length at 100 nM after 48 hrs by light microscopy; assay type: functional
Outline: (§4)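 U937 cells at 1.1 × 10⁶ cells/mL were primed with 10 ng/mL PMA for 48 h in RPMI with 10% heat-inactivated serum. Adherent cells were then given 100 ng/mL IL-4 plus 100 ng/mL GM-CSF or 100 nM compound for 48 h. Dendrite length scored by light microscopy, from none to over 100 μm with a contact network.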

U-937 [26] = assay: Cytotoxicity against human U937 cells assessed as modification of cell morphology; assay type: functional
KG-1 = assay: Cytotoxicity against human KG1 cells after 72 hrs by trypan blue exclusion assay; assay type: functional, cell-based; details: KG-1, 72 h; outline: as §1
U-937 [27] = assay: Induction of dendrite outgrowth in IL-4/GMCSF-stimulated human U937 cells assessed as dendrite length after 48 hrs by light microscopy; assay type: functional; outline: as §4
MCF7 [28] = assay: Induction of human MCF7 cell differentiation assessed as lipid accumulation in intracytoplasmic vesicle at 1 uM after 48 hrs by oil red O staining-based light microscopy; assay type: functional
Outline: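 MCF-7 cells on glass coverslips treated with drug, fixed in 3.7% paraformaldehyde for 1 h at room temperature, and stained with oil red O in 60% isopropanol with hematoxylin counterstain. Dye extracted with isopropanol and read at 510 nm, with control subtracted and the value normalized to SYBR green DNA stain.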

P19 [29] = assay: Cytotoxicity against mouse P19 cells after 3 days by trypan blue exclusion assay; assay type: functional, cell-based; details: Mus musculus, P19, 72 h; read-out: IC50; outline: as §3
SK-MEL-28 [30] = assay: Cell cycle arrest in human SK-MEL-28 cells assessed as accumulation at S phase at 1 uM after 48 hrs by FACS analysis; assay type: functional; outline: as §2

CC(C)CCC[C@@H](C)[C@H]1CC[C@H]2[C@@H]3C[C@@H](NCCc4cnc[nH]4)[C@@]4(O)C[C@@H](O)CC[C@]4(C)[C@H]3CC[C@]12C [DENDROGENIN A]
IC50 (NB-4): 1320 nM | Activity (MCF7 [1]): 75% | IC50 (SK-MEL-28 [2]): 2120 nM | IC50 [3]: 1280 nM | IC50 (P19 [4]): 1800 nM | Activity (P19 [5]): > 200 um | Activity (MCF7 [6]): 3% | Activity (SK-MEL-28 [7]): 82% | Activity (SK-MEL-28 [8]): Active | IC50 [9]: 740 nM | Activity (P19 [10]): 65% | Activity (SK-MEL-28 [11]): Active | IC50 (SW-620): 420 nM | Activity (MCF7 [12]): Active | IC50 (SH-SY5Y): 1350 nM | IC50 (U-937 [13]): 800 nM | Activity (SK-MEL-28 [14]): Active | Activity (MCF7 [15]): 11% | IC50 (SK-N-SH): 2240 nM | Activity (SK-MEL-28 [16]): Active | Activity (MCF7 [17]): Active | Activity (P19 [18]): 50 um | IC50 (MCF7 [19]): 2310 nM | IC50 (B16-F10): 680 nM | Activity (SK-MEL-28 [20]): 1% | Activity (MCF7 [21]): 11% | IC50 (A549): 2560 nM | Activity (SK-MEL-28 [22]): 10% | IC50 [23]: 2320 nM | IC50 (HCT-8): 890 nM | IC50 (U-937 [24]): 790 nM | Activity (U-937 [25]): 50 um | Activity (U-937 [26]): 40% | IC50 (KG-1): 5530 nM | Activity (U-937 [27]): > 200 um | Activity (MCF7 [28]): Active | IC50 (P19 [29]): 2400 nM | Activity (SK-MEL-28 [30]): 7%
